According to ChEMBL document CHEMBL2150916, “Dual inhibition of γ-oryzanol on cellular melanogenesis: inhibition of tyrosinase activity and reduction of melanogenic gene expression by a protein kinase A-dependent mechanism” (J Nat Prod, 2012):
Active and inactive are the calls of the source. No cut-off for these calls is given here.

Legend:
[1] = molecular target: T1, Tyrosinase (Agaricus bisporus) (UniProt O42713); test: Inhibition of mushroom tyrosinase after 20 mins
T1 sequence (whole entry): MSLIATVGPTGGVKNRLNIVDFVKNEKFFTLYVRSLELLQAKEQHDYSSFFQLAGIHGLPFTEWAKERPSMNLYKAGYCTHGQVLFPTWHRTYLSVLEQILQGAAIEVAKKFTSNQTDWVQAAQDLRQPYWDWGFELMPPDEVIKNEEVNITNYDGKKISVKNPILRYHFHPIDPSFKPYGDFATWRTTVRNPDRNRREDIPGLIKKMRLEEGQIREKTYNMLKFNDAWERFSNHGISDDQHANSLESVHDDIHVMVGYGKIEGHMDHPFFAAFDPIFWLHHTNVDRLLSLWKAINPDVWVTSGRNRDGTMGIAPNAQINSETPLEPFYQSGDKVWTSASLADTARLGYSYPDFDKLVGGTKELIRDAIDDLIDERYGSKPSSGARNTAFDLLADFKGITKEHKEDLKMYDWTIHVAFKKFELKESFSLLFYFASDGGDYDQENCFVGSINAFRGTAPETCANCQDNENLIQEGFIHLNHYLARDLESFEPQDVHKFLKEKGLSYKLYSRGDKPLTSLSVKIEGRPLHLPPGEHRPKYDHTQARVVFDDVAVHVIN
How it was run: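 Mushroom tyrosinase in 0.1 M phosphate buffer with 0.03% (w/v) tyrosine as substrate, incubated 37 °C for 20 min. OD read at 492 nm; inhibition % = (1 − sample/control OD492) × 100. Arbutin positive control.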

[2] = Cytotoxicity against mouse B16-F1 cells; type: cell-based
How it was run: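 MTT assay on B16F1 murine melanoma cells tested over 300−0.03 μM. Cells grown in DMEM with 10% FBS and 1% penicillin/streptomycin at 37 °C, 5% CO2.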

B16/F1 [3] = test: Inhibition of PKA in mouse B16-F1 cells assessed as decrease of phosphorylated CREB expression at 3 uM after 72 hrs by immunoblotting; type: cell-based
How it was run: (§1)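 B16F1 cells treated 72 h at 3 μM. 40 μg total protein (Bradford) run on 10% SDS-PAGE and transferred to nitrocellulose. Blocked in TBS with 5% nonfat milk and 0.1% Tween 20. Probed with primary antibodies plus HRP secondaries and read by chemiluminescence. Band densities normalized to α-tubulin. Means ± SE of three independent experiments.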

B16/F1 [4] = test: Inhibition of PKA in mouse B16-F1 cells assessed as decrease of dopachrome tautomerase mRNA expression at 3 uM after 72 hrs by RT-PCR analysis; type: cell-based
How it was run: (§2)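 B16F1 cells treated 72 h at 3 μM. Total RNA extracted with Trizol; cDNA made from 2 μg RNA with M-MLV reverse transcriptase and oligo(dT). qPCR run 95 °C 3 min, then 50 cycles of 95 °C 10 s, 56 °C 15 s, 72 °C 20 s, with melting-curve check. Expression calculated relative to cyclophilin. Means ± SE of three independent experiments.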

[5] = Cytotoxicity against mouse B16-F1 cells at 5 mM; type: cell-based; conditions: b16-f1, 5000 µM
B16/F1 [6] = test: Inhibition of PKA in mouse B16-F1 cells assessed as decrease of MITF promoter- dependent paired-box 3 mRNA expression at 3 uM after 72 hrs […]; type: cell-based
How it was run: (§3)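 Two-color oligonucleotide microarray on Mouse OneArray chips, comparing untreated and treated (3 μM) B16F1 cells labelled with Cy3/Cy5-dUTP. RNA extracted with RNAiso Plus and further purified. Arrays scanned and probe-level expression values computed.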

B16/F1 [7] = test: Inhibition of PKA in mouse B16-F1 cells assessed as effect on ERK2 mRNA expression at 3 uM after 72 hrs by RT-PCR analysis; type: cell-based
B16/F1 [8] = test: Inhibition of PKA in mouse B16-F1 cells assessed as decrease of dopachrome tautomerase protein expression at 3 uM after 72 hrs by immunoblotting relative to control; type: cell-based; how it was run: as §1
B16/F1 [9] = test: Inhibition of PKA in mouse B16-F1 cells assessed as decrease of MITF protein expression at 3 uM after 72 hrs by immunoblotting relative to control; type: cell-based; how it was run: as §1
B16-F1 [10] = test: Inhibition of melanin synthesis in mouse B16-F1 cells after 72 hrs by spectrophotometric analysis; type: functional, cell-based
How it was run: (§4)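 B16F1 cells treated 72 h (3 or 30 μM). After lysis and centrifugation at 12000g, pellets dissolved in 1 N NaOH at 60 °C for 1 h. Absorbance read at 400 nm against a synthetic melanin standard, normalized to Bradford protein. Arbutin positive control. Means ± SE of three independent experiments.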

B16/F1 [11] = test: Inhibition of PKA in mouse B16-F1 cells assessed as decrease of MC1R mRNA expression at 3 uM after 72 hrs by RT-PCR analysis; type: cell-based
B16/F1 [12] = test: Inhibition of PKA in mouse B16-F1 cells assessed as effect on ERK2 phosphorylation at 3 uM after 72 hrs by immunoblotting; type: cell-based
B16/F1 [13] = test: Inhibition of PKA in mouse B16-F1 cells assessed as decrease of MITF promoter- dependent lymphoid enhancer factor mRNA expression at 3 uM after 72 hrs by […]; type: cell-based; how it was run: as §3
B16/F1 [14] = test: Inhibition of PKA in mouse B16-F1 cells assessed as decrease of TRP-1 protein expression at 3 uM after 72 hrs by immunoblotting relative to control; type: cell-based; how it was run: as §1
B16/F1 [15] = test: Inhibition of PKA in mouse B16-F1 cells assessed as decrease of TRP-1 mRNA expression at 3 uM after 72 hrs by RT-PCR analysis relative to control; type: cell-based; how it was run: as §2
[16] = molecular target: T2, Tyrosinase (Mus musculus) (UniProt P11344); test: Inhibition of tyrosinase in mouse B16-F1 cells using L-DOPA as substrate at 30 uM after 72 hrs; type: cell-based
T2 sequence (whole entry): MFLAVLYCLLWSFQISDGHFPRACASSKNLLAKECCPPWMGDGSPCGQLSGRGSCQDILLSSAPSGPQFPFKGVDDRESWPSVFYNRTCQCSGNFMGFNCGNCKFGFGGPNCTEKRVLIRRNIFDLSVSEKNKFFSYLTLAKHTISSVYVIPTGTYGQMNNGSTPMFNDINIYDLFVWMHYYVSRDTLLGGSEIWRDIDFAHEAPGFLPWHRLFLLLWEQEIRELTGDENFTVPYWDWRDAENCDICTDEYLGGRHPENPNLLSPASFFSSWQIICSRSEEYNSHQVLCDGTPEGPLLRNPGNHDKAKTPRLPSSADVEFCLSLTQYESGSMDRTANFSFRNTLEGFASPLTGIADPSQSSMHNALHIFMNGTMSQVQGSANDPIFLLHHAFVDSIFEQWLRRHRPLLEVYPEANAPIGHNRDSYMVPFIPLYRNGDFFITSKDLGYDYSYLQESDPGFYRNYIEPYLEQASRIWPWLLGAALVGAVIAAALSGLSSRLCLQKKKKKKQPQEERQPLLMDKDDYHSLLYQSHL
How it was run: (§5)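 B16F1 cells treated 72 h with 3 or 30 μM. Cells lysed in 1% Triton X-100/PBS pH 6.8 and spun at 12000g, 4 °C. Supernatant mixed with 0.1% (w/v) L-DOPA; A475 followed over the first 2 h and normalized to total protein. Means ± SE of three independent experiments.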

B16-F1 [17] = test: Inhibition of melanin synthesis in mouse B16-F1 cells at 30 uM after 72 hrs by spectrophotometric analysis relative to control; type: functional; conditions: B16-F1, 72 h; how it was run: as §4
B16/F1 [18] = test: Inhibition of PKA in mouse B16-F1 cells assessed as decrease of dopachrome tautomerase mRNA expression at 3 uM after 72 hrs by RT-PCR analysis relative to control; type: cell-based; how it was run: as §2
B16-F1 [19] = test: Inhibition of melanin synthesis in mouse B16-F1 cells at 3 uM after 72 hrs by spectrophotometric analysis relative to control; type: functional; conditions: B16-F1, 72 h; how it was run: as §4
B16/F1 [20] = test: Inhibition of PKA in mouse B16-F1 cells assessed as decrease of TRP-1 mRNA expression at 3 uM after 72 hrs by RT-PCR analysis; type: cell-based; how it was run: as §2
B16/F1 [21] = test: Inhibition of PKA in mouse B16-F1 cells assessed as decrease of MITF promoter- dependent sex-determining region Y-box 10 mRNA expression at 3 uM after 72 hrs by […]; type: cell-based; how it was run: as §3
B16/F1 [22] = test: Inhibition of PKA in mouse B16-F1 cells assessed as decrease of MITF mRNA expression at 3 uM after 72 hrs by RT-PCR analysis; type: cell-based; how it was run: as §2
B16/F1 [23] = test: Inhibition of PKA in mouse B16-F1 cells assessed as decrease of CREB mRNA expression at 3 uM after 72 hrs by […]; type: cell-based; how it was run: as §3
B16-F1 [24] = test: Inhibition of melanin synthesis in mouse B16-F1 cells at 30 uM after 30 mins by Fontana-Masson staining; type: functional, cell-based; conditions: in the assay text read “after 72 hrs” for “after 30 mins”
How it was run: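 B16F1 cells on slides treated with 30 μM, fixed in 4% paraformaldehyde for 30 min at room temperature. Melanin stained by Fontana−Masson (ammoniacal silver, gold chloride, sodium thiosulfate).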

B16/F1 [25] = test: Inhibition of PKA in mouse B16-F1 cells assessed as decrease of intracellular cAMP level at 3 uM after 72 hrs by colorimetric competitive immunoassay; type: cell-based
How it was run: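 Cellular cAMP in B16F1 cells after 72 h at 3 μM, measured by colorimetric competitive immunoassay kit. Means ± SE of three independent experiments.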

B16/F1 [26] = test: Inhibition of PKA in mouse B16-F1 cells assessed as decrease of MITF mRNA expression at 3 uM after 72 hrs by RT-PCR analysis relative to control; type: cell-based; how it was run: as §2
[27] = molecular target: T2, Tyrosinase (Mus musculus); test: Inhibition of tyrosinase in mouse B16-F1 cells using L-DOPA as substrate at 3 uM after 72 hrs; type: cell-based; how it was run: as §5

OC[C@H]1O[C@@H](Oc2ccc(O)cc2)[C@H](O)[C@@H](O)[C@@H]1O [ARBUTIN]
inhibition [1]: Active
Activity [2]: Toxic

COc1cc(/C=C/C(=O)O[C@H]2CC[C@]34C[C@]35CC[C@]3(C)[C@@H]([C@H](C)CCC=C(C)C)CC[C@@]3(C)[C@@H]5CC[C@H]4C2(C)C)ccc1O [GAMMA ORYZANOL]
inhibition (B16/F1 [3]): 57%
inhibition (B16/F1 [4]): 56%
Activity [5]: Non-toxic
inhibition (B16/F1 [6]): 29%
inhibition (B16/F1 [7]): inactive
inhibition (B16/F1 [8]): 92%
inhibition (B16/F1 [9]): 64%
inhibition (B16-F1 [10]): Dose-dependent effect
inhibition (B16/F1 [11]): 56%
inhibition [1]: Dose-dependent effect
inhibition (B16/F1 [12]): inactive
inhibition (B16/F1 [13]): 40%
inhibition (B16/F1 [14]): 82%
inhibition (B16/F1 [15]): 69%
inhibition [16]: 26%
inhibition at 30 µM (B16-F1 [17]): 28%
inhibition (B16/F1 [18]): 51%
inhibition at 3 µM (B16-F1 [19]): 13%
inhibition (B16/F1 [20]): 94%
inhibition (B16/F1 [21]): 90%
inhibition (B16/F1 [22]): 90%
inhibition (B16/F1 [23]): 28%
inhibition (B16-F1 [24]): Active
inhibition (B16/F1 [25]): 13%
inhibition (B16/F1 [26]): 59%
inhibition [27]: 29%
